Calls of active or inactive are those of the source. The calls are words filed in the database; no cut-off is given here.
Key:
[1] = Cytotoxicity against human MCF12A cells at 0.125 to 2 ug/ml after 1 to 5 days by sulforhodamine B assay; assay type: cell-based; conditions: mcf-12a
How it was run: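 Non-tumor cells seeded at 2×10^4 cells/ml and treated 24 h after seeding, in high-glucose DMEM with pyruvate, 10% FBS and penicillin-streptomycin, 37°C, 5% CO2. Compound exposure 0.125–2 μg/ml for 1, 3 and 5 days, with vehicle controls. Cells fixed and stained with sulforhodamine B for total cell mass. Data given as % of untreated control at each time point; five independent experiments.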

[2] = Cell cycle arrest against human Hs578T cells assessed as increase in cells at G0/G1 phase at 0.5 ug/ml after 24 to 48 hrs by propidium iodide staining based flow cytometry; assay type: functional; conditions: Hs-578T
How it was run: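 Log-phase Hs578T cells exposed 24 and 48 h to 0.5 μg/ml. Adherent plus floating cells fixed in cold 70% ethanol, kept overnight at -20°C, washed into PBS-T (132 mM NaCl, 4 mM KCl, 1.2 mM NaH2PO4, 0.1% Tween). Treated with 20 μg/ml RNase for 45 min at 37°C, then propidium iodide for 30 min at 37°C. Phase percentages read by flow cytometry. Mean ± SEM, 5 experiments.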

[3] = Cytotoxicity against human Hs578T cells assessed as decrease in live cells at 1 ug/ml for 24 to 48 hrs by flow cytometry; assay type: functional; conditions: Hs-578T
How it was run: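 Hs578T seeded at 2.5×10^4 cells/ml, exposed to 1 μg/ml or DMSO for 24 and 48 h. Cells trypsinized and resuspended in HEPES-buffered saline with 15 mM glucose. Stained 15 min at 37°C with 1 μM ethidium homodimer and 0.1 μM calcein-AM. Green (calcein) and red (ethidium homodimer) signals read by flow cytometry. Mean ± SEM, 6 experiments.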

Hs-578T [4] = assay: Induction of apoptosis in human Hs578T cells assessed as increase in caspase 3 like activity at 1 ug/ml after 24 hrs; assay type: functional, cell-based
Hs-578T [5] = assay: Induction of apoptosis in human Hs578T cells assessed as increase in cyclophilin D protein at 1 ug/ml after 24 hrs by Western blot analysis; assay type: functional, cell-based
How it was run: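 About 1.0×10^6 attached and floating HS578T cells, treated 24 h at 1 μg/ml, were lysed in HEPES/sucrose buffer with DTT, PMSF and protease inhibitors. Extracts were stored at -80°C, then p53 and cyclophilin D were semi-quantified by Western blot. Six experiments, mean ± SEM.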

Hs-578T [6] = assay: Effect on Bax protein level in human Hs578T cells at 1 ug/ml after 24 hrs by Western blot analysis; assay type: functional, cell-based
MDA-MB-231 = assay: Cytotoxicity against human MDA-MB-231 cells assessed as reduction in cell number in glucose-free, galactose/glutamine medium after 3 to 5 days; assay type: functional, cell-based
How it was run: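 Cells grown in glucose-free DMEM with galactose (1.8 g/L), L-glutamine (0.584 g/L), pyruvate and 10% FBS, forcing ATP from oxidative phosphorylation. Exposed to a dose range for 1, 3 and 5 days. Cell number read by sulforhodamine B and expressed as % of control. Mean ± SEM, 5 experiments.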

[7] = Induction of mitochondrial permeability transition pore in Wistar Han rat liver mitochondria assessed as mitochondrial swelling by spectrophotometry; assay type: functional
How it was run: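 Isolated rat liver mitochondria were energized with succinate plus rotenone and pre-incubated with compound at 0.07–1.33 µg/mg protein. MPT was then triggered by one Ca2+ pulse of 40 nmol/mg protein. Swelling was followed as pseudo-absorbance at 540 nm, and amplitude is basal minus the reading 600 s after Ca2+. Cyclosporin A at 1 µM was the reference, with 6 preparations.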

Liver microsome [8] = assay: Induction of mitochondrial function disruption in Wistar Han rat liver mitochondria energized with succinate assessed as State-3 level per mg of protein measured at 0.067 ug/mg of protein (reference value: 130.8 +/- 24.1 nmol/mg protein/min); assay type: functional
Liver microsome [9] = assay: Induction of mitochondrial function disruption in Wistar Han rat liver mitochondria energized with succinate assessed as State-3 level per mg of protein measured at 0.667 ug/mg of protein (reference value: 130.8 +/- 24.1 nmol/mg protein/min); assay type: functional
Liver microsome [10] = assay: Induction of mitochondrial function disruption in Wistar Han rat liver mitochondria energized with succinate assessed as State-4 level per mg of protein measured at 0.133 ug/mg of protein (reference value: 33.5 +/- 7.5 nmol/mg protein/min); assay type: functional
Liver microsome [11] = assay: Induction of mitochondrial function disruption in Wistar Han rat liver mitochondria energized with succinate assessed as State-4 level per mg of protein measured at 0.333 ug/mg of protein (reference value: 33.5 +/- 7.5 nmol/mg protein/min); assay type: functional
Liver microsome [12] = assay: Induction of mitochondrial function disruption in Wistar Han rat liver mitochondria energized with succinate assessed as State-4 level per mg of protein measured at 0.667 ug/mg of protein (reference value: 33.5 +/- 7.5 nmol/mg protein/min); assay type: functional
Liver microsome [13] = assay: Induction of mitochondrial function disruption in Wistar Han rat liver mitochondria energized with succinate assessed as State-4 level per mg of protein measured at 1.333 ug/mg of protein (reference value: 33.5 +/- 7.5 nmol/mg protein/min); assay type: functional
Liver microsome [14] = assay: Induction of mitochondrial function disruption in Wistar Han rat liver mitochondria energized with succinate assessed as adenosine diphosphate/O ratio measured at 1.333 ug/mg of protein (reference value: 2.3 +/- 0.2 no_unit); assay type: functional
Liver microsome [15] = assay: Induction of mitochondrial function disruption in Wistar Han rat liver mitochondria energized with succinate assessed as respiratory control ratio measured at 0.067 ug/mg of protein (reference value: 4.1 +/- 0.5 no_unit); assay type: functional
Liver microsome [16] = assay: Induction of mitochondrial function disruption in Wistar Han rat liver mitochondria energized with succinate assessed as respiratory control ratio measured at 0.133 ug/mg of protein (reference value: 4.1 +/- 0.5 no_unit); assay type: functional
Liver microsome [17] = assay: Induction of mitochondrial function disruption in Wistar Han rat liver mitochondria energized with succinate assessed as respiratory control ratio measured at 0.667 ug/mg of protein (reference value: 4.1 +/- 0.5 no_unit); assay type: functional
Liver microsome [18] = assay: Induction of mitochondrial function disruption in Wistar Han rat liver mitochondria energized with succinate assessed as respiratory control ratio measured at 1.333 ug/mg of protein (reference value: 4.1 +/- 0.5 no_unit); assay type: functional
Hs-578T [19] = assay: Cytotoxicity against human Hs578T cells at 0.125 to 2 ug/ml incubated for 6 hrs folowed by drug wash out and fresh medium addition and measured 5 days after wash out; assay type: functional, cell-based
Liver microsome [20] = assay: Induction of mitochondrial permeability transition pore in Wistar Han rat liver mitochondria assessed as mitochondrial swelling by spectrophotometry relative to control
Hs-578T [21] = assay: Induction of apoptosis in human Hs578T cells assessed as increase in caspase 9 like activity at 1 ug/ml after 24 hrs; assay type: functional, cell-based
How it was run: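 HS578T cells were treated 24 h at 1 μg/ml. Attached and floating cells were lysed in HEPES pH 7.4/CHAPS/DTT buffer. Extract protein was incubated 2 h at 37°C with […] Ac-DEVD-pNA (caspase-3) or Ac-LEHD-pNA (caspase-9). Released p-nitroanilide was read at endpoint against a pNA calibration. Six experiments, mean ± SEM.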

Row | SMILES | Activity [1] | Activity [2] | inhibition at 1 µg/mL [3] | Activity (Hs-578T [4]) | Activity (Hs-578T [5]) | Activity (Hs-578T [6]) | Cytotoxicity (active/inactive call) (MDA-MB-231) | Activity [7] | Activity (Liver microsome [8]) | Activity (Liver microsome [9]) | Activity (Liver microsome [10]) | Activity (Liver microsome [11]) | Activity (Liver microsome [12]) | Activity (Liver microsome [13]) | Ratio (Liver microsome [14]) | Ratio (Liver microsome [15]) | Ratio (Liver microsome [16]) | Ratio (Liver microsome [17]) | Ratio (Liver microsome [18]) | inhibition (Hs-578T [19]) | also measured
1 | C=C(C)[C@@H]1CC[C@]2(COC(=O)C[n+]3ccc(N(C)C)cc3)CC[C@]3(C)[C@H](CC[C@@H]4[C@@]5(C)CC[C@H](OC(=O)C[n+]6ccc(N(C)C)cc6)C(C)(C)[C@@H]5CC[C@]43C)[C@@H]12.[Cl-].[Cl-] | Toxic | Active | 10% | Active | Active | inactive | Active | Dose-dependent effect | 132 nmol/min | 141 nmol/min | 34.5 nmol/min | 34.8 nmol/min | 34.5 nmol/min | 34.8 nmol/min | 2.3 | 4.1 | 4.1 | 4.4 | 4 | Active | fold change (FC) (Liver microsome [20]): 5
2 | C=C(C)[C@@H]1CC[C@]2(COC(=O)CC[n+]3ccc(N(C)C)cc3)CC[C@]3(C)[C@H](CC[C@@H]4[C@@]5(C)CC[C@H](OC(=O)CC[n+]6ccc(N(C)C)cc6)C(C)(C)[C@@H]5CC[C@]43C)[C@@H]12.[Cl-].[Cl-] | Toxic | Active |  | Active | Active | inactive | Active | inactive | 127 nmol/min | 116 nmol/min | 25.3 nmol/min | 29.1 nmol/min | 25.7 nmol/min | 25.7 nmol/min | 1.8 | 4.3 | 4.1 | 4.6 | 4.3 | Active | Activity (Hs-578T [21]): Active
3 | C=C(C)[C@@H]1CC[C@]2(COC(=O)C[N+](C)(C)C(C)C)CC[C@]3(C)[C@H](CC[C@@H]4[C@@]5(C)CC[C@H](OC(=O)C[N+](C)(C)C(C)C)C(C)(C)[C@@H]5CC[C@]43C)[C@@H]12.[Cl-].[Cl-] | Non-toxic | Active | 10% | Active | Active | inactive | Active | Dose-dependent effect | 117 nmol/min | 116 nmol/min | 28.6 nmol/min | 27.2 nmol/min | 28.8 nmol/min | 28.7 nmol/min | 2.9 | 4 | 4 | 4.3 | 4.2 | Active | Activity (Hs-578T [21]): Active; fold change (FC) (Liver microsome [20]): 5
4 | C=C(C)[C@@H]1CC[C@]2(COC(=O)C(CC)[n+]3ccc(N(C)C)cc3)CC[C@]3(C)[C@H](CC[C@@H]4[C@@]5(C)CC[C@H](OC(=O)C(CC)[n+]6ccc(N(C)C)cc6)C(C)(C)[C@@H]5CC[C@]43C)[C@@H]12 (stereo partly drawn) |  | Active | 10% | Active | Active | inactive | Active | Dose-dependent effect | 130 nmol/min | 125 nmol/min | 23.7 nmol/min | 23.2 nmol/min | 23.2 nmol/min | 21.5 nmol/min | 1.6 | 3 | 3 | 3.1 | 3.2 |  | Activity (Hs-578T [21]): Active; fold change (FC) (Liver microsome [20]): 5

Source: ChEMBL document CHEMBL3351723, “New derivatives of lupane triterpenoids disturb breast cancer mitochondria and induce cell death” (Bioorg Med Chem, 2014)
